# Source: PubChem BioAssay (Sanford-Burnham Center for Chemical Genomics)
# NadD block – inhibitors of S. aureus NadD, primary screen, biochemical, colorimetric, uHTS; inhibition, % at 20 µM; purified NadD enzyme, colorimetric absorbance read-out; 0.78% of 360,000 active; Nicotinate-nucleotide adenylyltransferase NadD (Staphylococcus aureus N315); in the data active = inhibition above about 26%
# SUMO1-SIM PPI – modulators of SUMO1 protein-protein interactions, primary screen, biochemical, uHTS; inhibition, % at 20 µM; 0.33% of 360,000 active; Small ubiquitin-related modifier 1 (Homo sapiens), P63165; SUMO1 binding to a labelled peptide, TR-FRET, 1 h; in the data active = inhibition above about 37%
# Target sequence (P63165 whole entry, looked up): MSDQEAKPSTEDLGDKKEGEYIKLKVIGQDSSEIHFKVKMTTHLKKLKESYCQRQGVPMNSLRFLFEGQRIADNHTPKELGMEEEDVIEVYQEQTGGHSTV
# STEP inh – STEP phosphatase inhibitors, primary screen, biochemical, fluorescence intensity, uHTS. Tyrosine-protein phosphatase non-receptor type 5 (Homo sapiens), P54829. recombinant STEP, OMFP fluorogenic substrate. inhibition, % at 20 µM. 0.25% of 360,000 active. AID 588621, 2011;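 active = inhibition at 20 µM, scaled per plate between control wells, above about 37%, limit read from the data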;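 note: 0% = DMSO with enzyme and substrate and 100% = substrate only without enzyme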
#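 Assay system: isolated STEP enzyme / Timing: 20 min at room temperature, dark / Doses: 20 µM, 1% DMSO / Technique: fluorescence intensity, excitation 480 nm, emission 540 nm / Reagent: fluorogenic phosphatase substrate OMFP at 25 µM final / Measure: percent inhibition scaled to no-enzyme and uninhibited-enzyme controls, plate-pattern corrected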
# Scp1 inh – Scp-1 phosphatase inhibitors, primary screen, biochemical, colorimetric, uHTS; AID 493091, 2011; Recombinant Scp1, phosphopeptide, malachite green phosphate absorbance; inhibition, % at 20 µM; 0.88% of 340,000 active; Carboxy-terminal domain RNA polymerase II polypeptide A small phosphatase 1 (Homo …;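 active = inhibition above about 50% at 20 µM, limit read from the data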;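 note: plate controls were DMSO wells with enzyme for no effect and wells lacking enzyme for full effect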
# Target sequence (Q9GZU7 76-261 limits assumed): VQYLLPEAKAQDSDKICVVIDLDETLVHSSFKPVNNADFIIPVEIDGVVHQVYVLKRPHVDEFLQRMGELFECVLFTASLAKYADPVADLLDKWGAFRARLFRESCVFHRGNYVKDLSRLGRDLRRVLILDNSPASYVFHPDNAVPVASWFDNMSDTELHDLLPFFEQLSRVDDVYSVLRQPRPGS
#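 Material – SCP-1 phosphatase catalytic domain, residues 76-261 · Buffer or medium – Acidic Tris acetate buffer with magnesium and detergent · Also added – Phospho 17-mer peptide substrate · Compound – single 20 µM dose, 1% DMSO · Times – 45 min room-temperature reaction, 5 min colour, 30 min stabiliser · Technique – Phosphate-binding colour reagent, absorbance read at 630 nm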
# DNMT1 block – human DNMT1 methyltransferase inhibitors, primary screen, biochemical, molecular beacon, fluorescence, HinP1I cleavage, uHTS. 0.83% of 360,000 active. DNA (cytosine-5)-methyltransferase 1 (Homo sapiens), P26358. inhibition (reported as % activation of signal), % at 10 µM; in the data active = inhibition above about 50%
# LMPTP block – LMPTP phosphatase inhibitors, primary screen, biochemical, fluorescence intensity, uHTS. Low molecular weight phosphotyrosine protein phosphatase (Homo sapiens), P24666. recombinant LMPTP-A, OMFP fluorogenic substrate. inhibition, % at 20 µM. 0.22% of 360,000 active;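 active = compounds that cut the enzyme signal by at least half of the control window in the single-dose screen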;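 note: plate controls were DMSO wells with enzyme plus substrate for no effect and substrate without enzyme for full effect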
# Target sequence (P24666 whole entry, looked up): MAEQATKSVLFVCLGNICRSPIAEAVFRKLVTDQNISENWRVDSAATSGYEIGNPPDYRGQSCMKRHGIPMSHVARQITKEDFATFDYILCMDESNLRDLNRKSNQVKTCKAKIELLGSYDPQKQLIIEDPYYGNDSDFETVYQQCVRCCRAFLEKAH
#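 Test system: LMPTP-A phosphatase enzyme; input: 0.625 nM LMPTP-A final; reagent: OMFP substrate, 400 µM final; compound dosing: 20 µM single dose, 3% DMSO; incubation: 50 min dark incubation at room temperature; measured by: endpoint fluorescence intensity from OMFP dephosphorylation; measure: % inhibition relative to no-enzyme and uninhibited control wells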
# * = called active by the depositor; i = inactive; x = not tested or not shown; + = active, no number. Only some compounds are listed: those with a hit (about 2.4% of all), similar ones and a draw of the others.
SMILES,NadD block,SUMO1-SIM PPI,STEP inh,Scp1 inh,DNMT1 block,LMPTP block
O=C(O)[C@@H]1[C@H]2C[C@H]3c4[nH]c5ccccc5c4CCN3C[C@@H]2CC[C@@H]1O,16.0,24.9,-2.2,-8.8,20.8,59.5*
COc1cc(-c2nc(-c3ccc4c(c3)-c3ccccc3S4(=O)=O)c(-c3ccccc3)[nH]2)cc(OC)c1O,35.2*,0.3,-0.5,6.3,-17.2,3.3
COc1ccc(-c2cn(CCO)c(-c3ccncc3)n2)cc1,-0.1,3.3,0.5,2.6,2.1,-0.3
COC(=O)c1sc(NC(=S)NC(=O)c2ccccc2F)nc1C,-1.9,-3.5,4.3,-5.3,-0.8,72.6*
O=C1CN(Cc2ccccc2)C(=NCc2ccco2)S1,1.7,-8.5,-1.8,-4.8,-4.8,-0.1
O=C(O)C1Nc2c(O)cc(Cl)c([N+](=O)[O-])c2C2C=CCC12 (stereo not given),63.3*,103.9*,97.3*,62.0*,89.0*,90.9*
O=C(COC(=O)c1ccco1)Nc1ccc2[nH]c(=O)[nH]c2c1,5.7,50.6*,-3.3,-5.0,1.1,-0.3
O=C(c1cc2c(c(-c3cccc(-c4ccncc4)c3)n1)[C@H](CCO)N(C(=O)c1ccc3c(c1)OCO3)C2)N1CCOCC1,-1.0,1.9,x,x,x,0.1
COc1cc(OC)cc(C(=O)N2CCN(C3CCC(C)CC3)CC2)c1 (stereo not given),-4.6,0.0,-0.4,-2.0,-0.8,-8.0
N#CC(C#N)=C1C=C2C=C(N3CCCCCC3)CCC2CC1 (stereo not given),7.1,-10.0,-499.8,4.9,+,6.8
CCN1C(=O)[C@H]2[C@H]3CN=C(SCc4ccc(C)cc4)N3[C@@](C)(C(=O)OC)[C@H]2C1=O,6.1,6.5,-1.4,8.2,1.4,-1.2
CCN1/C(=C/c2ccc3cc(C)ccc3[n+]2CC)Sc2cc(C)c(C)cc21,25.8,-55.3,0.1,18.6,-5.1,65.1*
CC1(c2ccc3ccccc3c2)NC(=O)N(CC(=O)N2CCCC(C(F)(F)F)C2)C1=O (stereo not given),-7.9,-3.2,3.1,-5.0,-2.1,0.0
CCc1ccc(C2=NN(C(C)=O)C(c3ccco3)C2)cc1 (stereo not given),-7.0,-0.1,-1.8,69.4*,-1.3,0.5
Cc1oc(-c2cc(F)ccc2F)nc1CN1CCN(c2cnccn2)CC1,-2.5,43.8*,-0.7,4.2,-4.2,0.2
O=C(CN1C(=O)/C(=C/c2cccc(Br)c2)SC1=S)NC1=NCCS1,34.2*,-9.7,1.2,-1.3,25.1,-0.4
COc1cc2c(cc1OC)C(=O)C(Br)CC2 (stereo not given),24.9,111.4*,3.8,x,83.0*,6.4
COC(=O)c1ccccc1-c1ccc(/C=C2\C(=O)N(c3ccccc3)N=C2c2ccccc2)o1,8.8,38.9,2.9,-7.7,13.5,4.7
N#Cc1ccc(-c2csc(NC(=O)c3ccc(N4C(=O)CCC4=O)cc3)n2)cc1,0.9,-15.6,1.8,-5.2,-3.8,0.3
CNc1ccc2c3c(cccc13)C(=O)N(C)C2=O,-5.3,-228.4,-205.5,-12.5,+,-21.4
S=c1[nH]nc2ccc3ccccc3n12,3.2,-3.3,0.0,x,-1.2,71.5*
O=C(Cc1ccccc1F)NNC(=O)c1ccncc1,-5.0,-1.0,-0.8,4.0,2.0,-1.0
CC1(C)C[C@H]2C3=CCC4[C@@]5(C)CC[C@H](O)[C@](C)(CO)C5CC[C@@]4(C)[C@]3(C)C[C@H]3O[C@@H]1[C@H](O)[C@]32CO (stereo not given in full),1.0,47.3*,-2.6,-4.4,5.3,-0.6
Nc1nccc(-c2cc(-c3ccc(Cl)cc3Cl)no2)n1,-1.0,-0.7,1.8,-5.1,-3.0,1.8
